{"source": "paper PMC6882486", "about": "(Journal of Enzyme Inhibition and Medicinal Chemistry, 2019)", "key": {"HCT116": {"tested_on": "HCT116", "assay": "MTT anti-tumour cell proliferation in vitro, HCT116", "type": "cell-based", "details": "Homo sapiens, HCT-116, 36 h, read-out: Cells IC50 (μM) HCT116", "procedure,_shortened": "(§1)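 Cells grown in RPMI1640 with 10% foetal bovine serum at 37 °C, 5% CO2. Seeded at 5000/well in triplicate and allowed 6 h to adhere. Treated with a concentration series of test compound for 36 h. Reference CDK inhibitor at the same concentrations served as positive control, and DMSO as negative control. Stained with 5% MTT; absorbance read at 570 nm.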"}, "CDK2": {"target": "CDK2 (Homo sapiens, UniProt P24941)", "assay": "ADP-Glo Kinase Assay, cell-free detection of CDK2 activity", "type": "biochemical"}, "A549": {"tested_on": "A549", "assay": "MTT anti-tumour cell proliferation in vitro, A549", "type": "cell-based", "details": "Homo sapiens, A549, 36 h, read-out: Cells IC50 (μM) A549", "procedure,_shortened": "as §1"}}, "data": [{"smiles": "CNC(=O)c1nn(C)c2c1C(C)(C)Cc1cnc(Nc3ccc(N4CCN(C)CC4)cc3)nc1-2", "note": "[Milciclib]", "values": [{"measurement": "IC50", "setting": "HCT116", "result": "1.1 ± 0.3", "unit": "µM"}, {"measurement": "IC50", "setting": "CDK2", "result": "52.7 ± 3.1", "unit": "nM"}, {"measurement": "IC50", "setting": "A549", "result": "3.7 ± 0.4", "unit": "µM"}]}]}
